# Sampled rows, rich in hits. Any-hit rate of the full collection: about 0.97%.
# Beta2AR agonist: beta2AR agonists driving receptor internalization, primary screen, cell-based, FAP fluorogen, flow cytometry | Beta-2 adrenergic receptor (Homo sapiens), P07550 | Am2.2-beta2AR cells | response, % (no concentration beside the values) | 340,000 tested, 0.43% active;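 active = response above a set limit, near 3 SD of response in nonfluorescent compounds, cut at about 42% in these data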
# L929 necroptosis: inhibitors of zVAD-triggered necroptosis, primary screen, L929 cells; L929 zVAD necroptosis rescue, ATP luminescence, 24 h; with zVAD 60 µM; viability rescue, % at 10 µM; 220,000 tested, 0.38% active; AID 1377, 2008;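 active = activation, scaled between plate controls, above about 75%, limit read from the data; inactive = activation under that limit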;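 also: 0% = zVAD with DMSO and 100% = DMSO alone without zVAD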
# TNF necrop inh: inhibitors of TNF-alpha triggered necroptosis, primary screen, cell-based, Jurkat FADD-/-, single concentration; Jurkat FADD-/- TNF necroptosis rescue, ATP luminescence, 24 h; 0 = TNF only, 100 = no-TNF cells; activation (protection from cell death), % at 10 µM; 220,000 tested, 0.068% active; AID 463075, 2010;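 active = activation, meaning protection from cell death, of at least 50% relative to plate controls; inactive = activation below 50%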;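 also: necroptosis triggered by 40 ng/mL TNF-alpha added together with compound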
# Mdm2 ligase inh: MDM2-luciferase reporter signal enhancers, primary screen, MDM2 E3 ligase inhibitor project, cell-based, luminescence, 1536-well. signal enhancement, % at 5 µM. E3 ubiquitin-protein ligase Mdm2 (Homo sapiens), Q00987. cell-based MDM2 ubiquitination luciferase reporter, 2 h; 0 = plate control, 100 = twice control, blank-subtracted. 210,000 tested, 0.11% active;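 active = signal enhancement of 30% or more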;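 also: luminescence tracks abundance of the self-degrading MDM2-luciferase fusion protein; higher signal means inhibition of MDM2 E3 ligase activity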
# Target sequence (Q00987 whole entry, looked up, the tested form may be a part): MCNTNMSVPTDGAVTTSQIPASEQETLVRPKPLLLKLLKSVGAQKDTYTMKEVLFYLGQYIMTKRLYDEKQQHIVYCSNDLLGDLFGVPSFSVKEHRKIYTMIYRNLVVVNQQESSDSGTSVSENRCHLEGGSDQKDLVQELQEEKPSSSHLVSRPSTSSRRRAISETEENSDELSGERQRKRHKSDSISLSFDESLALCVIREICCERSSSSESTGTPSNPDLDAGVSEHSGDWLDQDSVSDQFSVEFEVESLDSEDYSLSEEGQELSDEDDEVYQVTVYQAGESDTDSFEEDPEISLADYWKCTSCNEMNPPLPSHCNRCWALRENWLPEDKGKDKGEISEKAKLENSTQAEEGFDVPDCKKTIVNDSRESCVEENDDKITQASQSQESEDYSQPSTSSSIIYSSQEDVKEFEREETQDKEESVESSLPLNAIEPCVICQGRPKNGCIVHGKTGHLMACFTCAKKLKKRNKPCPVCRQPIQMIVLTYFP
#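 Material: stable MDM2–luciferase fusion reporter cells / Quantity: 2000 cells/well / Dosing: single 5 µM compound dose, 0.2% final DMSO / Buffer or medium: DMEM / Schedule: 4 h cell settling then 2 h compound exposure, 37 °C / Detection: luminescence with SteadyLite reagent, 15 min at room temperature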
# Dynein transport: inhibitors of GR-EGFP nuclear translocation, primary screen, dynein cargo transport inhibitor project, imaging, high-content, 3617.4 mouse cells. test concentration mostly 20 µM; stimulated with dexamethasone, 1 µM; stronger effect = lower value. z-score, hits read low. 220,000 tested, 0.47% active. AID 1381, 2008;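 active = plate z-score of nuclear minus cytoplasmic receptor signal below a set negative limit, without overly bright fluorescence or cell loss, cut at about -3.5 in these data, passing the limit was not always enough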;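 also: z-score of nuclear minus cytoplasmic ring GR-EGFP intensity difference per well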
#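 Buffer or medium – tet-free medium with charcoal-stripped serum · Signal – automated 10x imaging of fixed Hoechst-stained cells · Also added – dexamethasone agonist, 1.0 µM final, for 30 min · Incubation – induction 48 h, compound 1 h, agonist 30 min · Read-out – GR-EGFP nuclear translocation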
# Dynein confirm: dynein cargo transport inhibitors, GR-EGFP translocation, confirmation, imaging, high-content imaging, GR-EGFP cells | shares compounds with Dynein transport | 3617.4 GR-EGFP nuclear translocation imaging, dexamethasone-induced | calls only at 20 µM | 1,000 tested, 69% active | AID 463116, 2010;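 active = inhibition of receptor movement into the nucleus at or above a set limit in both runs, with normal cell brightness and cell count; inconclusive = limit reached in only one run, brightness and count normal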;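 also: dexamethasone at 1 µM final in well for 30 min; nuclear minus cytoplasmic GR-EGFP mean intensity difference in channel 2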
# Numbers without * were called inactive; i = inactive; ? = inconclusive; / = no result shown; + = active, no number.
SMILES,Beta2AR agonist,L929 necroptosis,TNF necrop inh,Mdm2 ligase inh,Dynein transport,Dynein confirm
OC(CNCCc1ccc(C(F)(F)F)cc1)COc1ccc2ccccc2c1 (stereo unspecified),11,1,1,-1,-4.8*,i
CCOC(=O)/C=C/C(=O)Nc1ccccc1-c1ccccc1NC(=O)/C=C/C(=O)OCC,25,-2,33,39*,-4.1*,+
C=C1C(=O)[C@@]23[C@H](O)C[C@@H]4C(C)(C)CC[C@H](O)[C@]4(C)[C@@H]2C[C@H](O)[C@@H]1[C@H]3O,9,1,-23,/,-5.1*,+
O=C(NC1CCCC1)C(c1ccc(F)cc1)N(Cc1ccc(Cl)cc1)C(=O)CCl (stereo unspecified),3,2,-12,-10,-3.7*,+
CCOc1ccccc1NC(=O)Nc1ccc(Br)cn1,0,4,-1,-6,-0.3,/
COCCN1C(=O)N(c2cccc(OC)c2)C(=O)C1CC(=O)Nc1ccc(Cl)cc1 (stereo unspecified),6,/,/,/,/,/
O=Cc1[nH]c2ccccc2c1N(C(=O)CCl)c1ccccc1,-2,0,-7,-3,-7.6,+
COc1ccccc1NC(=O)Nc1nnc(Cc2ccccc2F)s1,2,/,/,/,/,/
Cc1ccc2c(c1)C1CN(C)CCC1N2C(=O)c1cccc(S(=O)(=O)N(C)C)c1 (stereo unspecified),0,0,1,-93,0.17,/
O=C(/C=C/NNC(=O)c1ccc(Cl)cc1)c1ccccc1,2,6,5,-9,-6.2*,+
CCc1cc(OCCCCNCc2ccccc2)ccc1Cl,-2,0,4,5,-6.9*,i
CCOc1cc(/C=C2\C(=O)N(Cc3ccco3)C(C)=C2C(=O)OC)ccc1O,24,0,2,-1,-4.4*,+
O=C1C(Cl)=C(NCCCO)C(=O)c2ccccc21,2,2,-9,-14,-0.18,/
COc1cc(C(=S)N2CCCC2)ccc1O,-6,-1,0,-7,2.5,/
O=c1/c(=C/c2ccc(O)cc2)sc2n1CCCN=2,-19,4,-5,-10,0.4,/
O=c1c2cc(F)ccc2sn1-c1ccccc1,-11,/,/,/,/,/
Cc1cccc(N2CCN(C(=O)Cn3sc4nc(C)cc(C)c4c3=O)CC2C)c1 (stereo unspecified),29,1,-5,-3,-4.4*,?
CC(=O)Nc1cccc(C(=O)/C=C/c2ccc(F)cc2)c1,54*,1,-5,11,-3.9*,+
CCOC(=O)CN1N=C(c2ccc(Cl)s2)CSC1=O,2,0,2,9,-0.69,/
Cc1ccsc1/C=C/C1=Cc2c(sc(NC(=O)CSc3n[nH]c(N)n3)c2C#N)C(C)(C)C1,9,1,-23,-6,-3.6*,i
O=C(Nc1ccc(N2CCOCC2)cc1)c1cc2c(s1)CCCC2,24,74,1,-2,-0.78,/
N#Cc1ccsc1NC(=O)CN1CCN(S(=O)(=O)c2ccc3ccccc3c2)CC1,4,0,1,-15,-0.58,/
Cc1ccc(-c2nc3cnccn3c2Nc2ccccc2)o1,-12,0,-4,-3,-3.9*,i
O=C(NC1CCCC1)C(c1ccc(Cl)cc1)N(Cc1ccc(F)cc1)C(=O)CCl (stereo unspecified),8,20,-13,-19,-5.3*,+
CCOC(=O)C1=C(CSc2nc(-c3ccncc3)ccc2C#N)OC(N)=C(C#N)C1c1ccc(OC)cc1 (stereo unspecified),-6,0,-4,-6,-5.8,i
SMILES,Beta2AR agonist,L929 necroptosis,TNF necrop inh,Mdm2 ligase inh,Dynein transport,Dynein confirm
Cc1cccc(-n2c(=O)[nH]c3c(C(N)=O)nc(-c4ccccc4Cl)nc32)c1,6,1,0,-12,-0.34,/
O=C(O)CC1CCC(=C(Cl)Cl)C1 (stereo unspecified),25,1,-3,-11,-4.8*,i
O=C(N/N=C/c1cn(-c2ccccc2)nc1-c1ccc(F)cc1)c1ccc(Br)o1,12,0,-12,-9,2.2,/
COc1ccc(-c2[nH]nc3c2C(c2ccsc2)C(C#N)=C(N)O3)cc1 (stereo unspecified),12,1,-7,-12,0.69,/
COc1ccc(C(=O)/C=C/C(=O)N(CC(=O)NC2CCCCC2)Cc2ccccc2OC)c(O)c1,95*,14,-15,6,-4.5*,+
CCCOc1ccc(C(=O)CCN2CCN(C(=O)OCC)CC2)cc1,-1,2,-1,-1,-4.1*,i
CC(C)N(c1ccccc1)c1ccc(NC(=S)NCCN(C)C)cc1,14,1,3,-10,0.82,/
COc1ccc(CCC(=O)OCC(=O)c2cccc(OC)c2)cc1,12,1,-1,-27,-0.21,/
CCCN(CCC)C(=O)c1cc([N+](=O)[O-])cc2c1-c1ccc([N+](=O)[O-])cc1C2=C(C#N)C#N,/,1,-31,6,-4.6*,+
COc1ccccc1N1C(=O)C=C(Sc2nc(C)cc(C)n2)C1=O,7,-1,-28,-10,-4*,+
CCc1ccc(Nc2cnn(-c3nc4ccccc4s3)c(=O)c2Cl)cc1,-9,0,0,-14,1.2,/
N#C/C(=C/c1ccc(N2CCCCC2)o1)c1cccc(F)c1,-71,0,-5,-16,-4.3,i
CN(C)S(=O)(=O)c1cccc(-n2sc3ccccc3c2=O)c1,2,3,-7,-22,-3.6*,i
Cn1cc(C(=O)CCl)c2ccccc21,12,-1,-1,-1,-4.8*,+
CCCCCCN1C=CC(=C/C=C(\C#N)C(=O)OCC)C=C1,-88,1,9,-2,-3.8,?
CC(C)(C)c1ccc(S(=O)(=O)/N=C2\C=C(NS(=O)(=O)c3ccccc3)C(=O)c3ccccc32)cc1,2,/,/,/,/,/
O=C(NCc1cccnc1)/C(=C\c1ccc(-c2ccc(Cl)c(Cl)c2)o1)S(=O)(=O)c1ccccc1,95*,-1,-15,/,-4.2*,+
O=C(COc1ccccc1F)N1CCCc2ccccc21,-3,/,/,/,/,/
O=C(Cc1ccccc1)NNC(=O)c1ccc(NC(=O)c2ccccc2)cc1,0,62,1,-16,0.24,/
CC1(C)CC(N=c2cc(-c3ccccc3)oc3ccc(Cl)cc23)CC(C)(C)N1,40,-3,-15,-19,-3.5*,i
Cc1ccc(SCc2cc(=O)[nH]c(Nc3nc(C)c4ccc(C)cc4n3)n2)cc1,-6,1,2,-1,-0.21,/
NC(=O)c1ccc(NC(=O)CSC2=Nc3ccccc3C3CC=NN23)cc1 (stereo unspecified),6,1,-5,-10,-4.2*,i
